# Source: PubChem
# WT yeast gro inh – growth inhibition of WT strain, primary screen, mitochondrial fusion inhibitor project, WT and mutant strains, chemical genetic; 190,000 compounds, 2.1% hits; AID 1362, 2008; mitochondrial fusion phenotypic screen; inhibition, % at 10 µM; in the data active = inhibition above about 58%; tested in S. cerevisiae
# Cl transport mod – KCC2 cotransporter modulators, thallium flux, primary screen, cell-based, HEK293 KCC2, FluoZin-2 fluorescence, MLSMR | KCC2 cells, thallium flux FluoZin-2 fluorescence | B-score of Tl+ flux slope (higher = more flux/activation; lower = inhibition) at 10 µM | Solute carrier family 12 member 5 (Homo sapiens), Q9H2X9 | AID 1456, 2008 | 190,000 compounds, 2.2% hits;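 active = thallium flux slope and its plate-corrected score both differing from the plate sample mean at a set confidence after two filtering rounds, in either direction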;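 note: slope of fluorescence scaled to starting intensity during 10 to 20 s after thallium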
# Target sequence (Q9H2X9 whole entry, looked up): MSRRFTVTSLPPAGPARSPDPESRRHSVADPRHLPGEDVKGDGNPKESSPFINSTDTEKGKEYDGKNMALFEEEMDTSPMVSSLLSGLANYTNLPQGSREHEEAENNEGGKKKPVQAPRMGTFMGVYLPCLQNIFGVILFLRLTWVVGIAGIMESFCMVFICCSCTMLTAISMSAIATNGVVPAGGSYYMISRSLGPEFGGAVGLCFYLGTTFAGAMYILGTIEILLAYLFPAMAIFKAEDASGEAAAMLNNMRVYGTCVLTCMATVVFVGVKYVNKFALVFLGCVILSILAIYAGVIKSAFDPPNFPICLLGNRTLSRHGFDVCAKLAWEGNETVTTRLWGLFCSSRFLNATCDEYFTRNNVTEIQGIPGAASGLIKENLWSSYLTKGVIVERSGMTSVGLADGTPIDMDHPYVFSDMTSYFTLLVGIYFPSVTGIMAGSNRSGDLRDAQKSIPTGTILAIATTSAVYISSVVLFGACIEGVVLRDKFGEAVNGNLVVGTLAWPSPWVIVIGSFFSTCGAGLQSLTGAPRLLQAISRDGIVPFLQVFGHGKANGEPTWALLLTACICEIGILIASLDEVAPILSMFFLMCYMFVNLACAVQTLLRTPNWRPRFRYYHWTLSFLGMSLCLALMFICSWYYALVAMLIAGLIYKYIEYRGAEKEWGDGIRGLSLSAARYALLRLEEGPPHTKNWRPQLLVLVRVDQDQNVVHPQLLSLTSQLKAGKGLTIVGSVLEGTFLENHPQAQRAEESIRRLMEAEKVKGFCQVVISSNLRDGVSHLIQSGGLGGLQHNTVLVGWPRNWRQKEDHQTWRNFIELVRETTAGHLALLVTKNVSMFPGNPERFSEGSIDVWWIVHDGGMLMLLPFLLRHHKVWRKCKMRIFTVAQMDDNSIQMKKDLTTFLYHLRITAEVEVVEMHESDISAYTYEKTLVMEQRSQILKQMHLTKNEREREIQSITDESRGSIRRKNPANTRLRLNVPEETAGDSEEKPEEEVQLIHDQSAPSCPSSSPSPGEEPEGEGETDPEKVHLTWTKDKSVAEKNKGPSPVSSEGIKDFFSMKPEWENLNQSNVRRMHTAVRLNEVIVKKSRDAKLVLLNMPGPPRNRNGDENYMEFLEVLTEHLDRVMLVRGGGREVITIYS
# MT stabilizer – microtubule stabilizers in HeLa cells, primary screen, imaging, high-content imaging. HeLa tubulin immunostaining HCS, 24 h; share of cells brighter than vehicle mean+2SD. % tubulin-high responders, % at 10 µM. 200,000 compounds, 0.83% hits;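 active = plate Z-score above 3 for both tubulin-high and condensed-nucleus cell shares, with cell loss under 80%, at 10 µM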;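 note: anti alpha tubulin signal scored within the nucleus-defined area of each cell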
# bCat nuc transl – modulators of beta-catenin nuclear translocation, primary screen, imaging, HeLa cells, immunofluorescence, high-content | 190,000 compounds, 0.3% hits | nuclear translocation activity, % at 5 µM;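 active = nuclear translocation activity above 50% at 5 µM, with a well cell count of 50 or more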;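 note: per-cell ratio of nuclear to cytoplasmic median beta-catenin stain intensity; plate controls were DMSO negative control for no effect and GSK-3 inhibitor IX positive control for full effect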
#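 Test system: human HeLa cells, native beta-catenin. Compound dosing: 5 µM primary single dose, 0.1% DMSO, 0.02–20 µM confirmation series. Incubation: compound exposure 24 h at 37°C. Detection: beta-catenin immunostaining with DAPI counterstain, 20x imaging, 6 fields/well. Read-out basis: Nuclear/cytoplasmic beta-catenin signal ratio, % activation.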
# Pf gametocyte – late stage P. falciparum gametocyte viability inhibitors, primary screen, ATP luminescence, HTS | 150,000 compounds, 0.065% hits | inhibition, % at 10.9 µM | P. falciparum stage V gametocytes, 24 h | AID 743093, 2013;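 active = inhibition above the mean plus 3 SD of compounds within the control limits, set per campaign, cut at about 38% in these data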;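 note: 0% = DMSO wells and 100% = medium only without gametocytes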
# The depositor's hits bear a star; · = no result given. Sampled rows, rich in hits. Any-hit rate of the full collection: about 4%.
SMILES,WT yeast gro inh,Cl transport mod,MT stabilizer,bCat nuc transl,Pf gametocyte
NNC(=O)c1cc2ccccc2cc1NS(=O)(=O)c1ccccc1,·,·,·,·,5.2
CCOc1cc2[nH]c(=S)n(CCOC)c(=O)c2cc1OCC,0.7,0.0141,4.0,·,-20.2
COc1cc2c(cc1OC)CN(C(C)C(=O)N1CCc3ccccc31)CC2 (stereo not given),6.4,0.737,47.2*,·,·
CCc1ccccc1NCC(=O)Nc1ccc(Cl)c(C(F)(F)F)c1,79.8*,0.227,3.0,2.8,-10.3
CN1CCC2(CC1)Nc1nc(SCc3ccc(Cl)cc3)nn1C1=C2CN(C)CC1,65.7*,-0.258,3.9,0.0,-16.0
Cc1nc(NC(=O)/C=C/c2ccco2)sc1C,-1.5,2.02,15.5*,-2.6,·
CCO[C@H]1OC(C(=O)Nc2ccccc2)=C[C@@H](c2ccc(C(F)(F)F)cc2)[C@@H]1CCCO,74.7*,-0.307,1.9,1.3,·
CC(C)c1nc(N2CCN(C(=O)c3ccco3)CC2)c2c3c(sc2n1)CCCC3,80.6*,0.00528,1.0,-1.3,·
CC(=O)c1cccc(NC(=S)NC(=O)c2cccc(C)c2)c1,-1.3,8.44*,4.9,·,·
Cc1[nH]n(C(N)=S)c(=O)c1N=Nc1ccc(S(=O)(=O)N2CCCCCC2)cc1,67.5*,·,1.6,-0.6,7.1
Nc1[nH]n2c(=O)c3c(nc2c1N=Nc1ccccc1)CCCC3,80.1*,0.361,14.1,9.2,8.8
CCc1ccc2oc(-c3ccc(OC)cc3)cc(=Nc3cccc(C(=O)O)c3)c2c1,55.9,-7.25*,2.3,-0.1,27.0
Cc1cnc(C(=O)Nc2ccc(C(C)C)cc2)cn1,5.5,-0.699,18.0*,19.2,-24.3
Cc1ccc(Nc2ncccc2C(=O)NCc2cccs2)c(C)c1,67.2*,-0.453,1.3,·,-17.5
O=C(OC1CCCCC1)c1ccc(NC(=O)c2ccco2)cc1,71.2*,-1.02,2.3,0.3,-11.2
CCn1c2ccccc2c2cc(/C=N/NC(=O)c3ccncc3)ccc21,-5.1,-0.781,13.3*,20.3,-21.7
O=C(COC(=O)c1cc(-c2ccccc2)nc2ccccc12)NCC1CCCO1 (stereo not given),18.8,-1.64,1.2,-2.3,-4.0
COc1ccc(S(=O)(=O)N2CCN(C(=O)c3ccco3)CC2)cc1C(C)(C)C,·,·,·,·,12.4
CCCNc1nc(Cl)nc(NC(C)(C)C)n1,4.3,0.445,3.7,-0.2,3.3
C=C(C)CNC(=S)N/N=C/c1ccco1,·,2.73,·,-1.2,5.2
Cc1cc(NC(=O)CSCC(=O)N(c2cccc(Cl)c2)C(C(=O)NC2CCCCC2)c2ccc(O)c(O)c2)no1 (stereo not given),-9.9,0.121,1.4,-2.0,3.4
COc1cccc(Cn2c(-c3nonc3N)nc3ccccc32)c1,32.8,·,50.0*,·,23.4
c1cnc(N2CCN(c3ncnc4c3oc3ccccc34)CC2)nc1,·,·,·,-0.5,·
CC(Cc1cccs1)NC(=S)Nc1ccc(Cl)cc1 (stereo not given),67.2*,-2.06,2.8,0.4,·
Cc1onc(-c2ccccc2)c1C(=O)Nc1sc2c(c1C#N)CCC2,26.3,-0.244,20.2*,0.9,·
SMILES,WT yeast gro inh,Cl transport mod,MT stabilizer,bCat nuc transl,Pf gametocyte
CN1Cc2cc(C(=O)c3cc(Cl)cc(CSc4ncccn4)c3O)cnc2NC1=O,-5.8,0.153,20.1*,67.1*,·
COc1ccc(OCC(=O)Nc2cccc(C(=O)Nc3ccccc3C(=O)O)c2)cc1,-8.5,-2.2,3.9,0.1,-29.2
Cc1ccc(C)c(NC(=O)CN(C)C(=O)/C=C/c2ccco2)c1,-9.0,-0.783,3.0,-0.6,·
CCCCn1c(SCC(=O)Nc2cc(C(F)(F)F)ccc2Cl)nnc1C(CC)N(C)C (stereo not given),2.3,-0.16,2.3,·,14.3
Cc1cccc(N2CCN(CC(O)COCc3cccs3)CC2)c1C (stereo not given),12.4,-1.59,2.4,0.0,2.3
Oc1cccc2c(NC(=S)Nc3ccc(SC(F)F)cc3)cccc12,65.0*,0.426,7.1,3.0,-10.5
COc1cc2c(cc1OC)C(c1ccc([N+](=O)[O-])cc1)NC(=O)C2 (stereo not given),·,·,·,·,-6.6
O=C(COC(=O)c1ccco1)Nc1nc2ccccc2s1,12.1,·,2.9,0.1,-12.1
CC1Cc2ccccc2N1C(=O)COC(=O)c1ccc(O)cc1 (stereo not given),·,-3.2,·,0.6,-9.9
CC[n+]1ccc(/C=C2\Sc3ccccc3N2CCCS(=O)(=O)[O-])c2ccccc21,8.7,1.11,1.9,0.1,-1.7
CN1C=C/C(=C\c2cc[n+](C)c3ccccc23)c2ccccc21,69.1*,0.734,2.4,-5.8,-4.9
CN(C)S(=O)(=O)c1cccc(NC(=O)CSc2ncnc3ccccc23)c1,·,-4.21,·,0.7,17.8
NC(=O)C1CCN(CC(=O)c2c[nH]c3ccc(F)cc23)CC1,-26.7,1.01,3.5,3.6,·
O=C(NCC(c1cccs1)N1CCOCC1)c1ccc(Br)o1 (stereo not given),24.7,0.127,21.9*,0.9,·
Cc1c(Cl)cccc1NC(=O)c1cc(-c2ccccc2O)n[nH]1,67.9*,-0.449,3.0,·,·
COc1ccc(C2CC(=O)c3cnc(N4CCc5ccccc54)nc3C2)cc1OC (stereo not given),·,0.00974,·,2.0,·
Cc1ccc(/C=N/n2c(-c3cccnc3)n[nH]c2=S)s1,5.2,0.632,1.8,-0.2,-21.2
COC(=O)c1ccc(C2N=C(c3cccs3)CC(c3ccccc3O)N2)cc1 (stereo not given),62.5*,1.09,5.3,0.4,·
COc1ccc(C(=O)Cn2c3ccccc3n3nc(CCC(=O)O)c(=O)nc23)cc1OC,11.6,0.279,1.9,·,·
O=C(NC(=S)Nc1ccccc1)c1ccc(-c2ccccc2)cc1,7.5,1.74,0.8,-0.4,·
Cc1sc2nc(C3CC3)nc(SCC(=O)N3CC(=O)Nc4ccccc43)c2c1C,37.0,12.2*,8.4,·,·
O=C(NCC1CCCO1)C1CCC(=O)N1Cc1ccccc1Cl (stereo not given),91.3*,-1.05,1.2,-1.0,·
O=C(Cc1cccs1)N1CCN(c2nc(-c3ccc(Cl)cc3)cs2)CC1,59.3*,0.577,4.6,1.7,·
COc1ccc(C(=O)NC2(C(F)(F)F)C(=O)Nc3c2c(=O)[nH]c(=O)n3CCc2ccc(OC)c(OC)c2)cc1 (stereo not given),17.4,0.00387,3.5,-1.3,4.4
CCCC(=O)Nc1ccc(NC(=O)C23CC4CC(CC(C4)C2)C3)cn1,-6.9,·,2.4,0.6,·
COc1ccc(Cc2nn[nH]n2)cc1,91.4*,-0.913,1.0,0.5,15.5
O=[N+]([O-])c1ccc(NCCCNS(=O)(=O)c2ccc(Cl)cc2)c(Cl)c1,60.0*,0.513,1.5,1.4,20.6
Cc1cc(Oc2ccc(C(C)(C)C)cc2)nc(N2CCOCC2)n1,75.4*,-0.0245,2.6,·,·
